Measurements published in ChEMBL document CHEMBL4261550, “Triazolopyrimidines identified as reversible myeloperoxidase inhibitors” (Medchemcomm, 2017).
The source made the active and inactive calls. The calls are words filed in the database; no cut-off is given here.

Assays:
Myeloperoxidase [1] = biological target: T1, Myeloperoxidase (Homo sapiens, UniProt P05164); assay: Inhibition of human MPO assessed as reduction in enzyme-mediated chlorination by measuring reduction in HOCl formation in presence of H2O2/NaCl measured at 30 secs time interval for 5 mins by APF dye based fluorescence assay
T1 sequence (P05164 whole entry): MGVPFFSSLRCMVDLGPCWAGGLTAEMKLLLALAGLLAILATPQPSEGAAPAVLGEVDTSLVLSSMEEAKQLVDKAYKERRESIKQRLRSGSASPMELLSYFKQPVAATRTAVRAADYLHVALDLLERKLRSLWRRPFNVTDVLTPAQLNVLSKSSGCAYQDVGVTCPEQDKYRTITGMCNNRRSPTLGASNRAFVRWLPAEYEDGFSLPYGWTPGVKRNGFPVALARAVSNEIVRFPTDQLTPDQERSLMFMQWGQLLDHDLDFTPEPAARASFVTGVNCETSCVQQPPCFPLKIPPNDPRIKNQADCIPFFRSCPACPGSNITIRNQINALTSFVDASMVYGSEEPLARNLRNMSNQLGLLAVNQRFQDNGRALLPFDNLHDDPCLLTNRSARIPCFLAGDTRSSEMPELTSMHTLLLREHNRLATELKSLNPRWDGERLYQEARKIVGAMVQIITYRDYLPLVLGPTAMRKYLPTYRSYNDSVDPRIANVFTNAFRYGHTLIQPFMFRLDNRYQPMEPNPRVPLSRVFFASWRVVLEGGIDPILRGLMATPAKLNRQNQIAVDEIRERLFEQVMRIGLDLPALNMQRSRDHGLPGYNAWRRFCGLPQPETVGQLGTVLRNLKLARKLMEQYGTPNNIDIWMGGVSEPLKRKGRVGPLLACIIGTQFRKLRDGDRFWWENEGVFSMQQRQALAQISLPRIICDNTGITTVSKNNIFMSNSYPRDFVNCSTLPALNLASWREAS

[2] = Redox activity assessed as conversion of resazurin reagent to resorufin at 10 uM after 30 mins by fluorescence assay relative to control; format: physicochemical; settings: 0.5 h
How it was run: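 Redox counterscreen: compound 10 μM final incubated with 5 μM resazurin reagent (final) 30 min; fluorescence intensity read; normalized to a reactive styrylpyrimidotriazinedione standard at 10 μM as 100%.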

Myeloperoxidase [3] = biological target: T1, Myeloperoxidase; assay: Inhibition of MPO in human neutrophils assessed as reduction in PMA-stimulated HOCl production incubated for 3 mins and measured for 25 mins by luminol reagent based luminescence assay
How it was run: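 Neutrophils from healthy donors isolated by dextran sedimentation then Ficoll-Paque, resuspended in HBSS; 1.106 cells/mL stimulated with 100 nM PMA; inhibitor 22 μM down to 1 nM (1:3, 10 doses) in 10% ethanol/50% PEG/40% water, 3 min at rt; luminol 100 μM final, read 25 min at 37 °C; rate taken from initial linear region.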

Thyroid peroxidase = biological target: T2, Thyroid peroxidase (Homo sapiens, UniProt P07202); assay: Inhibition of recombinant human C-terminal His6-tagged TPO (15 to 839 residues) expressed in baculovirus infected insect cells assessed as reduction in H2O2-catalyzed 3,5-iodo tyrosine formation using 3-iodotyrosine and potassium iodide preincubated for 10 mins followed by 3,5-iodo tyrosine/potassium iodide/H2O2 addition and measured after 15 mins
T2 sequence (P07202 whole entry): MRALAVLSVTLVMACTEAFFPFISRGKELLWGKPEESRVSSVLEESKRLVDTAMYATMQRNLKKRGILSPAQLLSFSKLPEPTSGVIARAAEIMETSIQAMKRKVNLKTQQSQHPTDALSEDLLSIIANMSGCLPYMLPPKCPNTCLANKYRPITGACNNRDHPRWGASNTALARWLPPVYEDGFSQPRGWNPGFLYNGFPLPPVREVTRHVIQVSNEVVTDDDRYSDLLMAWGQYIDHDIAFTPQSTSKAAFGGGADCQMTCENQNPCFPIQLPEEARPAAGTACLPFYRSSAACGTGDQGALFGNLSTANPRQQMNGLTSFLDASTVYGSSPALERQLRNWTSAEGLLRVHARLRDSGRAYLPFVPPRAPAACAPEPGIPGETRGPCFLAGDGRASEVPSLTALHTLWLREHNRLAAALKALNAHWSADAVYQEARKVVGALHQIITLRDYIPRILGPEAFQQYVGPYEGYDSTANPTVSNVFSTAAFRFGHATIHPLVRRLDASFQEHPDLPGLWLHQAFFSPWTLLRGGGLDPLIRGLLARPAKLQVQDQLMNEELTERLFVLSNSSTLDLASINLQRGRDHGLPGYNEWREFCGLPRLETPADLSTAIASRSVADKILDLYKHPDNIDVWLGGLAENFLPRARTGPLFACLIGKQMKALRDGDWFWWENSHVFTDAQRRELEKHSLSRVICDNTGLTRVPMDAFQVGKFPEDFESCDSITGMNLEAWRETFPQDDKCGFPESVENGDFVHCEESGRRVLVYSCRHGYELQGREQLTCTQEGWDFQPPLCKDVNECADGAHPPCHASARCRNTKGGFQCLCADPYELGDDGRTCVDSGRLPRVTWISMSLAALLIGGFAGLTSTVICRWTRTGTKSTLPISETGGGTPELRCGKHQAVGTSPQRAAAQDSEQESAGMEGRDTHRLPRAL
How it was run: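 TPO residues 15–839 with C-terminal His6, baculovirus/T. ni expressed, purified by Ni affinity, anion exchange and size exclusion; 4.0 nM in 100 mM KPi pH 7.4, 10 min rt preincubation with inhibitor; then 400 μM KI/240 μM 3-iodotyrosine mix and 20 μM H2O2 (added solutions); 3,5-iodotyrosine formation monitored.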

[4] = biological target: T3, Myeloperoxidase (Homo sapiens) (UniProt P05164); assay: Substrate activity at human MPO assessed as reversion of enzyme to resting state at 40 uM in presence of H2O2 by stopped flow assay
T3 sequence (whole entry): T1 sequence (P05164 whole entry)
How it was run: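 Stopped-flow at 25 °C: syringe 1 with 2 μM MPO and 5 μM H2O2 in phosphate buffer, syringe 2 with inhibitor and 5 μM H2O2; equal volumes rapidly mixed, spectra acquired in PDA mode to follow several MPO species; representative of numerous replicates.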

[5] = biological target: T3, Myeloperoxidase (Homo sapiens); assay: Inhibition of human MPO assessed as reduction in enzyme-mediated chlorination by measuring reduction in HOCl formation at 10 uM preincubated for 10 mins followed by H2O2/NaCl addition and measured at 30 secs time interval for 5 mins by APF dye based fluorescence assay relative to control
How it was run: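 HTS APF chlorination, 1536-well: 1.75 nM human MPO with 20 μM H2O2 final, compound 10 μM final, preincubated 10 min; APF reagent added, fluorescence 485/535 nm read every 30 s for 5 min; slope normalized to DMSO (0%) and no-MPO wells (100% inhibition).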

Myeloperoxidase [6] = biological target: T1, Myeloperoxidase; assay: Inhibition of human MPO assessed as reduction in enzyme-mediated chlorination by measuring reduction in HOCl formation preincubated for 10 mins followed by H2O2/NaCl addition and measured at 30 secs time interval for 5 mins by APF dye based fluorescence assay

IC50 (Myeloperoxidase [1]) [nM]	Activity [2]	IC50 (Myeloperoxidase [3]) [nM]	IC50 (Thyroid peroxidase) [nM]	Activity [4]	inhibition [5] [%]	IC50 (Myeloperoxidase [6]) [nM]	Compound
84	Not Active	5000	> 30000	inactive	30	110	Nc1nc(OCc2ccccc2)c2[nH]nnc2n1
320	Not Active	1700	6000	Active	30	360	Nc1ccc(Oc2cc(Cl)c(Cl)cc2Cl)cn1
